This is an account of results in ChEMBL document CHEMBL4321796, “Proteolysis Targeting Chimeras for the Selective Degradation of Mcl-1/Bcl-2 Derived from Nonselective Target Binding Ligands” (J Med Chem, 2019).

Test [1] has as its target T1, Protein cereblon/Apoptosis regulator Bcl-2 (Homo sapiens, UniProt P10415+Q96SW2). The test can be described thus: Induction of CRBN-mediated Bcl-2 degradation in human HeLa cells assessed as reduction in Bcl-2 level at 10 uM after 12 hrs by Western blot analysis relative to control. It is filed as cell-based. Also noted: scale not given: the % may be the effect or the level left.
Target sequence in this assay (P10415 whole entry, looked up): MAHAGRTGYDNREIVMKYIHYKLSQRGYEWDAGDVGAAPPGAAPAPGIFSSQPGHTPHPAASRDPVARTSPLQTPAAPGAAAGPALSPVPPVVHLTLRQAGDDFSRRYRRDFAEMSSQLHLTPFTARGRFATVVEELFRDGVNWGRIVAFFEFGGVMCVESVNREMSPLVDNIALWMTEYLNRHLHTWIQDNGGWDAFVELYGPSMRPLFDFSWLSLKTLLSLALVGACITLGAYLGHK
Target sequence in this assay (Q96SW2 whole entry, looked up): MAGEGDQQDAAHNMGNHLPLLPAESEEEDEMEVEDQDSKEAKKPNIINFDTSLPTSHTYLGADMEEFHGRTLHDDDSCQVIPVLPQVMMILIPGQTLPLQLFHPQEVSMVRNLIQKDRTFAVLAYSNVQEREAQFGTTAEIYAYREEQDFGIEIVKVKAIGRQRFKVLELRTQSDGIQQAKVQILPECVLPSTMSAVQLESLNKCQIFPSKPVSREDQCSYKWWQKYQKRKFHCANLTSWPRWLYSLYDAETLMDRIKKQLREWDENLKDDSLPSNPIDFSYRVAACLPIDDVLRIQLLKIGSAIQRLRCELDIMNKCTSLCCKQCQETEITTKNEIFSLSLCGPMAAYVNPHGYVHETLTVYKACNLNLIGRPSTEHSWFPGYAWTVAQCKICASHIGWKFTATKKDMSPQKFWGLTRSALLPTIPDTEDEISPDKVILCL

The next test has as its system HeLa. Kind of test: Induction of CRBN-mediated tubulin degradation in human HeLa cells at 10 uM incubated for 12 hrs by Western blot analysis. The format is cell-based. The method in brief: (§1)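 HeLa cells (DMEM, 10% FBS, 37 °C, 5% CO2) treated 12 h with compound (10 µM, or 0–10 µM gradient; time course 0–24 h at 10 µM). Lysis in NP-40 buffer with protease inhibitors, equal protein loaded for SDS-PAGE and immunoblotting. Bands quantified relative to DMSO control. n=3 independent samples.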

Test [2] deals with Protein cereblon/E3 ubiquitin-protein ligase Mdm2 (Homo sapiens) (UniProt Q00987+Q96SW2). The test can be described thus: Induction of CRBN-mediated MDM2 degradation in human HeLa cells at 10 uM incubated for 12 hrs by Western blot analysis. It is filed as cell-based.
The target in test [3] is T1, Protein cereblon/Apoptosis regulator Bcl-2. Kind of test: Induction of CRBN-mediated Bcl-2 degradation in human HeLa cells assessed as relative abundance at 10 uM measured at 24 hrs by Western blot analysis (reference value: 1). It is filed as cell-based. The method in brief:
(§2)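 HeLa cells in DMEM with 10% FBS, exposed to 10 µM compound over a 0–24 h time course. Mcl-1 and Bcl-2 detected by immunoblot (NP-40 lysis, BCA-equalized SDS-PAGE, PVDF, ECL) and quantified relative to DMSO control; mean ± s.d., n=3 independent samples.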
Target sequence in this assay (P10415 whole entry, looked up): as the sequence (P10415 whole entry, looked up) above
Target sequence in this assay (Q96SW2 whole entry, looked up): as the sequence (Q96SW2 whole entry, looked up) above

Test [4] has the same target. The test can be described thus: Induction of CRBN-mediated Bcl-2 degradation in human HeLa cells assessed as relative abundance at 0.3 uM after 12 hrs by Western blot analysis (reference value: 1). The format is cell-based.
Target sequence in this assay (P10415 whole entry, looked up): as the sequence (P10415 whole entry, looked up) above
Target sequence in this assay (Q96SW2 whole entry, looked up): as the sequence (Q96SW2 whole entry, looked up) above
Test [5] has as its target Apoptosis regulator Bcl-2 (Homo sapiens, UniProt P10415). The test can be described thus: Inhibition of biotinylated Bim peptide (81 to 106 residues) binding to His-tagged human Bcl-2 expressed in Escherichia coli BL21 (DE3) cells preincubated for 1 hr followed by biotinylated Bim peptide addition measured after 2 hrs by ELISA. The method in brief: (§3)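 Inhibitor serially diluted (100–0.1 µM) from 10 mM DMSO stock, preincubated 1 h with 200 nM His-tagged protein in PBS (final DMSO 4%), then added 2 h to streptavidin plates holding biotin-Bim (plated at 0.09 mg/mL). Incubations at 4 °C. Detection with HRP anti-His, TMB 30 min, H2SO4 stop, A450. IC50 averaged from three independent experiments, with SD.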

Test [6] addresses T2, Protein cereblon/Induced myeloid leukemia cell differentiation protein Mcl-1 (Homo sapiens, UniProt Q07820+Q96SW2). Kind of test: Induction of CRBN-mediated Mcl-1 degradation in human HeLa cells assessed as relative abundance at 10 uM measured at 24 hrs by Western blot analysis (reference value: 1). The format is cell-based. The method in brief: as §2
In test [7] the target is T1, Protein cereblon/Apoptosis regulator Bcl-2. The test can be described thus: Induction of CRBN-mediated Bcl-2 degradation in human HeLa cells after 12 hrs by Western blot analysis. The format is cell-based.
Target sequence in this assay (P10415 whole entry, looked up): as the sequence (P10415 whole entry, looked up) above
Target sequence in this assay (Q96SW2 whole entry, looked up): as the sequence (Q96SW2 whole entry, looked up) above
Test [8] deals with Protein cereblon/Bcl-2-like protein 1 (Homo sapiens) (UniProt Q07817+Q96SW2). The test can be described thus: Induction of CRBN-mediated Bcl-xl degradation in human HeLa cells at 10 uM incubated for 12 hrs by Western blot analysis. The format is cell-based.
For test [9], the target named is T1, Protein cereblon/Apoptosis regulator Bcl-2. The test can be described thus: Induction of CRBN-mediated Bcl-2 degradation in human HeLa cells at 10 uM pretreated with Bcl-2 inhibitor Nap-1 followed by compound addition by Western blot analysis. It is filed as cell-based.
Target sequence in this assay (P10415 whole entry, looked up): as the sequence (P10415 whole entry, looked up) above
Target sequence in this assay (Q96SW2 whole entry, looked up): as the sequence (Q96SW2 whole entry, looked up) above
Test [10] has the same target. The test can be described thus: Induction of CRBN-mediated Bcl-2 degradation in human HeLa cells at 10 uM pretreated with CRBN inhibitor pomalidomide followed by compound addition by Western blot analysis. The format is cell-based.
Target sequence in this assay (P10415 whole entry, looked up): as the sequence (P10415 whole entry, looked up) above
Target sequence in this assay (Q96SW2 whole entry, looked up): as the sequence (Q96SW2 whole entry, looked up) above
The target in test [11] is T2, Protein cereblon/Induced myeloid leukemia cell differentiation protein Mcl-1. The test can be described thus: Induction of CRBN-mediated Mcl-1 degradation in human HeLa cells assessed as relative abundance at 0.3 uM after 12 hrs by Western blot analysis (reference value: 1). It is filed as cell-based.
Test [12] shares this target. The test can be described thus: Induction of CRBN-mediated Mcl-1 degradation in human HeLa cells assessed as relative abundance at 10 uM measured at 2 hrs by Western blot analysis (reference value: 1). The format is cell-based. The method in brief: as §2
The target of test [13] is T1, Protein cereblon/Apoptosis regulator Bcl-2. The test can be described thus: Induction of CRBN-mediated Bcl-2 degradation in human HeLa cells assessed as relative abundance at 10 uM measured at 2 hrs by Western blot analysis (reference value: 1). It is filed as cell-based. The method in brief: as §2
For test [14] the target is unchanged. Kind of test: Induction of CRBN-mediated Bcl-2 degradation in human HeLa cells at 10 uM by Western blot analysis. The format is cell-based. The following applies: TDE = time-dependent effect.
The target is the same in test [15]. The test can be described thus: Induction of CRBN-mediated Bcl-2 degradation in human HeLa cells assessed as relative abundance at 0.1 uM after 12 hrs by Western blot analysis (reference value: 1). It is filed as cell-based.
The target is the same in test [16]. Kind of test: Protac activity at CRBN/Bcl-2 in human HeLa cell lysates assessed as ternary complex formation by Western blot analysis based pull-down assay. The settings on record: Lysate. It is filed as subcellular. The method in brief: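 HeLa lysate (25×10^6 cells, 1% Triton X-100 IP buffer), 1 mg total protein, incubated overnight with 1 µg CRBN antibody across a compound concentration gradient. Capture on protein A+G agarose, three Triton washes, boiled in loading buffer. Mcl-1, Bcl-2 and CRBN detected by immunoblotting. n=3 independent samples.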

The target is the same in test [17]. The test can be described thus: Induction of CRBN-mediated Bcl-2 degradation in human HeLa cells assessed as relative abundance at 1 uM after 12 hrs by Western blot analysis (reference value: 1). The format is cell-based.
The target of test [18] is T2, Protein cereblon/Induced myeloid leukemia cell differentiation protein Mcl-1. Kind of test: Induction of CRBN-mediated Mcl-1 degradation in human HeLa cells assessed as relative abundance at 1 uM after 12 hrs by Western blot analysis (reference value: 1). The format is cell-based.
Test [19] has the same target. The test can be described thus: Induction of CRBN-mediated Mcl-1 degradation in human HeLa cells assessed as relative abundance at 10 uM measured at 16 hrs by Western blot analysis (reference value: 1). It is filed as cell-based. The method in brief:
as §2

Test [20] has the same target. The test can be described thus: Induction of CRBN-mediated Mcl-1 degradation in human HeLa cells assessed as relative abundance at 10 uM measured at 4 hrs by Western blot analysis (reference value: 1). It is filed as cell-based. The method in brief: as §2
The target of test [21] is Induced myeloid leukemia cell differentiation protein Mcl-1 (Homo sapiens, UniProt Q07820). The test can be described thus: Inhibition of biotinylated Bim peptide (81 to 106 residues) binding to His-tagged human Mcl-1 expressed in Escherichia coli BL21 (DE3) cells preincubated for 1 hr followed by biotinylated Bim peptide addition measured after 2 hrs by ELISA. The method in brief:
as §3

For test [22], the target named is T2, Protein cereblon/Induced myeloid leukemia cell differentiation protein Mcl-1. Kind of test: Induction of CRBN-mediated Mcl-1 degradation in human HeLa cells assessed as relative abundance at 10 uM measured at 8 hrs by Western blot analysis (reference value: 1). The format is cell-based. The method in brief:
as §2

Test [23] shares this target. Kind of test: Induction of CRBN-mediated Mcl-1 degradation in human HeLa cells assessed as relative abundance at 10 uM measured at 20 hrs by Western blot analysis (reference value: 1). The format is cell-based. The method in brief:
as §2

The target in test [24] is T1, Protein cereblon/Apoptosis regulator Bcl-2. Kind of test: Induction of CRBN-mediated Bcl-2 degradation in human HeLa cells assessed as relative abundance at 10 uM after 12 hrs by Western blot analysis (reference value: 1). It is filed as cell-based.
Test [25] shares this target. The test can be described thus: Induction of CRBN-mediated Bcl-2 degradation in human HeLa cells assessed as relative abundance at 10 uM measured at 16 hrs by Western blot analysis (reference value: 1). The format is cell-based. The method in brief:
as §2

The target of test [26] is T2, Protein cereblon/Induced myeloid leukemia cell differentiation protein Mcl-1. Kind of test: Induction of CRBN-mediated Mcl-1 degradation in human HeLa cells assessed as relative abundance at 3 uM after 12 hrs by Western blot analysis (reference value: 1). The format is cell-based.
Test [27] shares this target. Kind of test: Induction of CRBN-mediated Mcl-1 degradation in human HeLa cells assessed as relative abundance at 10 uM after 12 hrs by Western blot analysis (reference value: 1). It is filed as cell-based.
Test [28] deals with T1, Protein cereblon/Apoptosis regulator Bcl-2. Kind of test: Induction of CRBN-mediated Bcl-2 degradation in human HeLa cells assessed as reduction in Bcl-2 level at 1 uM after 12 hrs by Western blot analysis relative to control. It is filed as cell-based. Also noted: scale not given: the % may be the effect or the level left.
For test [29] the target is unchanged. The test can be described thus: Induction of CRBN-mediated Bcl-2 degradation in human HeLa cells assessed as relative abundance at 3 uM after 12 hrs by Western blot analysis (reference value: 1). The format is cell-based.
Test [30] has the same target. The test can be described thus: Induction of CRBN-mediated Bcl-2 degradation in human HeLa cells assessed as relative abundance at 10 uM measured at 8 hrs by Western blot analysis (reference value: 1). It is filed as cell-based. The method in brief:
as §2

Test [31] shares this target. Kind of test: Induction of CRBN-mediated Bcl-2 degradation in human HeLa cells at 10 uM pretreated with proteasome inhibitor MG-132 followed by compound addition by Western blot analysis. The format is cell-based.
The target is the same in test [32]. Kind of test: Induction of CRBN-mediated Bcl-2 degradation in human HeLa cells assessed as relative abundance at 10 uM measured at 20 hrs by Western blot analysis (reference value: 1). The format is cell-based. The method in brief:
as §2

Test [33] concerns the target T2, Protein cereblon/Induced myeloid leukemia cell differentiation protein Mcl-1. Kind of test: Induction of CRBN-mediated Mcl-1 degradation in human HeLa cells assessed as relative abundance at 0.1 uM after 12 hrs by Western blot analysis (reference value: 1). The format is cell-based.
Test [34] addresses T1, Protein cereblon/Apoptosis regulator Bcl-2. The test can be described thus: Induction of CRBN-mediated Bcl-2 degradation in human HeLa cells assessed as relative abundance at 10 uM measured at 4 hrs by Western blot analysis (reference value: 1). It is filed as cell-based. The method in brief:
as §2

Test [35] has the same target. Kind of test: Induction of CRBN-mediated Bcl-2 degradation in human HeLa cells measured at 12 hrs by Western blot analysis. The format is cell-based.
Target sequence in this assay (P10415 whole entry): as the sequence (P10415 whole entry, looked up) above
Target sequence in this assay (Q96SW2 whole entry): as the sequence (Q96SW2 whole entry, looked up) above
The test system of a further test is NCI-H23. Kind of test: Cytotoxicity against human H23 cells incubated for 24 hrs by CCK8 assay. The format is functional, cell-based. The method in brief:
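H23 cells seeded at 4 × 10^4 per mL in RPMI with 10% FBS, L-glutamine and pen/strep. Treated 24 h at various concentrations or with DMSO vehicle (0.05%). Viability read by CCK8 and normalized against cell-free background and untreated cultures; mean ± s.e.m., n=3.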

The target in test [36] is T2, Protein cereblon/Induced myeloid leukemia cell differentiation protein Mcl-1. Kind of test: Induction of CRBN-mediated Mcl-1 degradation in human HeLa cells by Western blot analysis. The format is cell-based. The method in brief: as §1

pIC50: −log10 of the molar value. Activity calls are given as the source filed them. The calls are words filed in the database; no cut-off is given here.

T2 sequence (Q07820 whole entry, looked up): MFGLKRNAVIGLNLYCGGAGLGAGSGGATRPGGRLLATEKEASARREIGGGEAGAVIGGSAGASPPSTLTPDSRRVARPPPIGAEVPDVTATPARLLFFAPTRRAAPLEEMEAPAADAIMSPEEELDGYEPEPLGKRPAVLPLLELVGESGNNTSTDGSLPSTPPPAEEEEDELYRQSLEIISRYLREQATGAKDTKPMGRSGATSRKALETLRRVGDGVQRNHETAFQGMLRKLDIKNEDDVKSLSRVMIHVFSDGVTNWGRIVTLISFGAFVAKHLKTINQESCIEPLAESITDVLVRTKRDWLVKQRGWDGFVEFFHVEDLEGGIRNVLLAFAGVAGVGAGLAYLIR
T2 sequence (Q96SW2 whole entry, looked up): as the sequence (Q96SW2 whole entry, looked up) above
Apoptosis regulator Bcl-2, sequence (P10415 whole entry, the tested form may be a part): as the sequence (P10415 whole entry, looked up) above
Protein cereblon/Bcl-2-like protein 1 (Homo sapiens), sequence (Q07817 whole entry, looked up): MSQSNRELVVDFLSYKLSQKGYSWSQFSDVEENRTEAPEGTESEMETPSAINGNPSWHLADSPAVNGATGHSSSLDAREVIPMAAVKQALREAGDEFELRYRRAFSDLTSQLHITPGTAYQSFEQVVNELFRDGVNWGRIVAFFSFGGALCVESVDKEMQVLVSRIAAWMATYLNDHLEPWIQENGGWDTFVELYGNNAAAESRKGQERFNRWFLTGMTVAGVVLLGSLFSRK
Protein cereblon/Bcl-2-like protein 1 (Homo sapiens), sequence (Q96SW2 whole entry, looked up): as the sequence (Q96SW2 whole entry, looked up) above
Induced myeloid leukemia cell differentiation protein Mcl-1, sequence (Q07820 whole entry, the tested form may be a part): as the sequence (Q07820 whole entry, looked up) above
Protein cereblon/E3 ubiquitin-protein ligase Mdm2 (Homo sapiens), sequence (Q00987 whole entry, looked up): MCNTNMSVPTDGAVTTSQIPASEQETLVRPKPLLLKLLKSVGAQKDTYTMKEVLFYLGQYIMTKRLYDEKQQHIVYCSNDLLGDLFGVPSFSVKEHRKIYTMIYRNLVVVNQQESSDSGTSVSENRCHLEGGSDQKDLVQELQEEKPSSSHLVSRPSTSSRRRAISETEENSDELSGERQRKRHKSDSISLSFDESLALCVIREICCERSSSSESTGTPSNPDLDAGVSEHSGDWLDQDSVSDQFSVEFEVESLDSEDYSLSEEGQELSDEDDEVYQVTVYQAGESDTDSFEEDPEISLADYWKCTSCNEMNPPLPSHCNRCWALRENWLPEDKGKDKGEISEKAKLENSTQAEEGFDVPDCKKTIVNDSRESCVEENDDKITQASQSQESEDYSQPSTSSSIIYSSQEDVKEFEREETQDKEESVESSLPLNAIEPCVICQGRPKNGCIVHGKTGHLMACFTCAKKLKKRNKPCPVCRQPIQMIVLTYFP
Protein cereblon/E3 ubiquitin-protein ligase Mdm2 (Homo sapiens), sequence (Q96SW2 whole entry, looked up): as the sequence (Q96SW2 whole entry, looked up) above

With `O=C(CCCCC(=O)NCCN1C(=O)c2cccc3c(Sc4ccc(Br)cc4)ccc(c23)C1=O)NCCOCCOCCNc1cccc2c1C(=O)N(C1CCC(=O)NC1=O)C2=O` (stereo not drawn), the Activity in test [1] was 90%; in test [7], “Dose-dependent effect”; in test [14], “Tde”; in test [16], “Dose-dependent effect”; in test [28] it was 10%. The outcome (in the test on HeLa; in test [2]; in test [8]; in [9]; in test [10]; in [31]) was inactive. In addition, the fold change (FC) in [3] amounted to 1; in test [4], 0.9; in test [6] it was 0.8; in [11] it was 1; in [12], 1.1; in [13], 0.8. Besides, the fold change (FC) in [15] turned out to be 1; in [17], 0.9; in [18], 1; in test [19] it was 1.1; in test [20], 1; in test [22], 1. The fold change (FC) was 1 in test [23]; 0.1 in test [24]; 0.7 in [25]; 1.2 in [26]; 0.9 to 1 in test [27]; 0.5 in [29]. In addition, the fold change (FC) was determined as 0.3 in [30], 1 in [32], 1 in test [33] and 0.6 in test [34]. Moreover, the negative logarithm of the IC50 (pIC50) was 5.31 in test [5] and 4.93 in test [21]. For the same compound, the DC50 in [35] is 3 µM.
As for `CN1C(=O)CCC(N2C(=O)c3cccc(NCCCCCCNC(=O)CCCCC(=O)NCCN4C(=O)c5cccc6c(Sc7ccc(Br)cc7)ccc(c56)C4=O)c3C2=O)C1=O` (stereo not drawn), the outcome in the test with NCI-H23 was Active. Besides, the outcome in [36] was inactive.
